Data as given in paper PMC7392083 (Journal of the American Chemical Society, 2020).
pIC50: −log10 of the molar value. Where two headings read alike, the source gives them in different places.

Experiments:
[1] = molecular target: T1, human intelectin-1 (hItln-1) (Homo sapiens, UniProt Q8WWA0); test: Biolayer interferometry; format: binding; settings: for ΔΔG relative free energy of binding compared to Galf: column Galf; for ΔΔG relative free energy of binding compared to Glycerol 1-phosphate: column Glycerol 1-phosphate; for ΔΔG relative free energy of binding compared to KDO: column KDO; for ΔΔG relative free energy of binding compared to KO: column KO
T1 sequence (Q8WWA0 19-313): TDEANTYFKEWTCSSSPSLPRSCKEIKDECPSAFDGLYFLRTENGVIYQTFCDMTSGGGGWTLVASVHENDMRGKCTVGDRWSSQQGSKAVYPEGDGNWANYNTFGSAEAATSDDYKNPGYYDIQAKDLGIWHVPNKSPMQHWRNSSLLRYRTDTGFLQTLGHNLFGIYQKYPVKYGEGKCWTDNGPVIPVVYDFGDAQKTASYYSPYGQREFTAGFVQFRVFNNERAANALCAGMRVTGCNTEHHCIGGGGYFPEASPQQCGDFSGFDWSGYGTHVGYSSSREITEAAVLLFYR

[2] = molecular target: T1, human intelectin-1 (hItln-1); test: ELISA of hItln-1 binding to immobilized BSA-conjugated monosaccharides; settings: for Kd by ELISA: BSA-conjugated heptose sugars, single-site binding fit; for binding to hItln-1 by ELISA: saccharide conjugated in multiple copies to BSA and immobilized
In short: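 Sugar–BSA conjugates were adsorbed in PBS (1.5 μM sugar), 1 h RT, then blocked with 5% BSA in HEPES-T for 2 h. Serially diluted Strep-hItln-1 in HEPES-T + BSA was bound 2 h RT. Detection used anti-Strep-tag HRP (1:10,000, 2 h RT), then TMB quenched with 2 M H2SO4, read at 450 nm. One-site binding fit gave Kd. Mean ± SEM, n = 2 technical replicates.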

hItln-1 = settings: cited from earlier work
[3] = ΔΔG = 0.593 (kcal/mol) ln(IC50,row/IC50,column)

ΔΔG relative free energy of binding compared to Galf [1, 3] [kcal/mol]	ΔΔG relative free energy of binding compared to Glycerol 1-phosphate [1, 3] [kcal/mol]	ΔΔG relative free energy of binding compared to KDO [1, 3] [kcal/mol]	ΔΔG relative free energy of binding compared to KO [1, 3] [kcal/mol]	Kd by ELISA [2]	binding to hItln-1 by ELISA [2]	pIC50 [1]	IC50 value higher than that of allyl-KO ([1]; ratio of IC50 values) [fold]	ΔΔG relative free energy of binding compared to D,D-heptose ([1]; ΔΔG = 0.593 (kcal/mol) ln(IC50,row/IC50,column), column D,D-heptose) [kcal/mol]	SMILES	binding to hItln-1 (hItln-1)	binding to hItln-1 (hItln-1; listed as N-acetyl neuraminic acid)
0.1	–	0.2	0.7	–	–	–	–	–	O=P(O)(O)OC[C@H](O)CO [Glycerol 1-phosphate, D-glycerol 1-phosphate]	–	–
-0.6	–	–	–	–	bound	3.15	–	–	C=CCO[C@@]1(C(=O)O)O[C@H]([C@H](O)CO)[C@H](O)[C@H](O)[C@@H]1O [KO, prop-2-en-1-yl D-glycero-alpha-D-talo-oct-2-ulopyranosidonic acid]	–	–
2.0	1.9	2.0	2.4	could not be determined	no measurable binding	–	80	1.2	OC[C@H](O)[C@H]1O[C@H](O)[C@@H](O)[C@@H](O)[C@@H]1O [L,D-heptose, L-glycero-α-D-manno-heptose]	–	–

Second part, the compound before the results:

SMILES	ΔΔG relative free energy of binding compared to Galf [1, 3] [kcal/mol]	ΔΔG relative free energy of binding compared to Glycerol 1-phosphate [1, 3] [kcal/mol]	ΔΔG relative free energy of binding compared to KDO [1, 3] [kcal/mol]	ΔΔG relative free energy of binding compared to KO [1, 3] [kcal/mol]	Kd by ELISA [2]	binding to hItln-1 by ELISA [2]	pIC50 [1]	IC50 value higher than that of allyl-KO ([1]; ratio of IC50 values) [fold]	ΔΔG relative free energy of binding compared to D,D-heptose ([1]; ΔΔG = 0.593 (kcal/mol) ln(IC50,row/IC50,column), column D,D-heptose) [kcal/mol]	binding to hItln-1 (hItln-1)	binding to hItln-1 (hItln-1; listed as N-acetyl neuraminic acid)
OC[C@@H](O)[C@H]1O[C@H](O)[C@@H](O)[C@@H](O)[C@@H]1O [D,D-heptose, D-glycero-α-D-manno-heptose]	0.8	0.7	0.9	1.3	could not be determined	no measurable binding	–	–	–	–	–
OC[C@@H](O)[C@@H]1O[C@@H](O)[C@H](O)[C@H]1O [Galf, β-D-galactofuranose]	–	–	0.1	0.6	–	bound	–	–	–	–	–
CC(=O)N[C@H]1[C@H]([C@H](O)[C@H](O)CO)OC(O)(C(=O)O)C[C@@H]1O (stereo partly shown) [sialic acid, N-acetyl neuraminic acid]	–	–	–	–	–	–	–	–	–	not a ligand	does not bind
